Data as given in ChEMBL document CHEMBL1137821, “Design of non-nucleoside inhibitors of HIV-1 reverse transcriptase with improved drug resistance properties. 1” (J Med Chem, 2004).

How the values were obtained:
[1] = target: T1, Human immunodeficiency virus type 1 reverse transcriptase (Human immunodeficiency virus 1, UniProt Q72547); assay: Concentration required for 50% inhibition of human immunodeficiency virus type 1 reverse transcriptase Ile100
[2] = target: T1, Human immunodeficiency virus type 1 reverse transcriptase; assay: Concentration required for 50% inhibition of human immunodeficiency virus type 1 reverse transcriptase mutant type Cys181
MT4 [3] = assay: Inhibitory concentration against nevirapine resistant human immunodeficiency virus type 1 mutant type Tyr181Cys was determined in MT-4 cells; assay type: functional, cell-based
Outline: (§1)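 Whole-cell antiviral assay in MT4 cells, a human T-cell lymphotropic virus-transformed line. Cells were infected with wild-type HIV-1 strain IIIB or with nevirapine-resistant HIV-1 carrying the Tyr181Cys RT mutation. Inhibition was read by a propidium iodide-based colorimetric assay that estimates DNA content.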

MT4 [4] = assay: Inhibitory concentration against human immunodeficiency virus type 1 was determined in MT-4 cells; assay type: functional, cell-based; outline: as §1
[5] = target: T1, Human immunodeficiency virus type 1 reverse transcriptase; assay: Concentration required for 50% inhibition of human immunodeficiency virus type 1 reverse transcriptase mutant type Ile100
Outline: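 Inhibition of mutant HIV-1 RT enzyme, tested alongside wild-type RT; IC50 values are the mean of two independent experiments.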

| SMILES | IC50 [1] | IC50 [2] | IC50 (MT4 [3]) | IC50 (MT4 [4]) | IC50 [5] |
| --- | --- | --- | --- | --- | --- |
| CCCc1c([S+]([O-])C2CCCCC2)c2cc(Cl)ccc2[nH]c1=O (stereo unspecified) | 2.38 µM | 1.26 µM | 2.21 µM | 0.24 µM | – |
| CCCc1c(OC2CCCCC2)c2cc(Cl)ccc2[nH]c1=O | – | 1.13 µM | 0.6 µM | 0.03 µM | 1.36 µM |
| CC(C)c1c(OC2CCCCC2)c2cc(Cl)ccc2[nH]c1=O | – | 2.5 µM | 0.71 µM | 0.05 µM | 1.96 µM |
| CCCc1c(SC2CCCCC2)c2cc(Cl)ccc2[nH]c1=O | 1.61 µM | 0.86 µM | 0.36 µM | 0.1 µM | – |
